Compound activity from PubChem BioAssay.
LGR2 inh = blocks bursicon-induced cAMP signaling via Drosophila LGR2. HEK293 LGR2, CRE-luciferase, bursicon-stimulated, 4 h. inhibition, % at 9.99 µM. 380,000 compounds, 0.35% hits;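 active means drop in luminescence signal, shown as inhibition above about 50% in the replicate tests, limit read from the data, passing the limit was not always enough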;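 further: agonist challenge used bursicon conditioned medium at about half maximal strength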
CaV13 FRET inh = Primary screen for inhibitors of IQ motif and Ca2+-dependent inactivation inhibitor domain binding in CACNA1D, Förster resonance energy transfer in living cells, … | HEK cells, CFP/YFP FRET ICDI-IQ, plate reader, 10 min; percent FRET-ratio fall versus neutral wells | inhibition, % at 12.3 µM | 340,000 compounds, 0.098% hits | AID 743397;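 active means mean replicate inhibition of at least 30% and at least 1% of replicates passing that level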;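 further: 0% = median of the neutral control wells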
XiGFP reactiv = reactivates the inactive X chromosome in mouse fibroblasts. XiGFP mouse fibroblasts, % GFP-positive cells imaging, 3 d; cells co-treated with 5-aza-dC sensitizer; scaled so ellipticine positive control = 100%. activation, % at 7.58 µM. 360,000 compounds, 0.055% hits. AID 743238;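 active means mean normalized replicate activation at least 10% and every replicate at or above 10%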;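 further: 0% = median of on-plate neutral control wells and 100% = ellipticine 6 µM median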
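System: SV40-immortalized XiGFP fibroblast cells, line 68-5-11 / Incubation: 3-day compound exposure, then 15 min fixation at room temperature / Compound: single concentration per compound, delivered by pin transfer / Buffer or medium: DMEM plus 5-aza-dC sensitizer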
TWEAK Fn14 block = TWEAK-Fn14 signaling inhibition. TWEAK-stimulated Fn14 reporter cells, luciferase luminescence, 8 h. inhibition, % at 10 µM. 360,000 compounds, 2% hits; in the data active means inhibition above about 50%
TROY NFkB inh = inhibitors of TROY-dependent NF-kB signaling. Q293 LMP1-TROYcd NF-kB luciferase reporter, 4 h. inhibition, % at 10 µM. 360,000 compounds, 0.98% hits. AID 1347056;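 active means compounds whose plate-normalised and pattern-corrected inhibition of the luciferase reporter signal at the single screening dose is 50% or more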
Active calls of the source: *; . = no result shown; + = active, no number. Rows were chosen to be rich in hits. Some 2% of all compounds tested hit in one or more screens of this group.

SMILES	LGR2 inh	CaV13 FRET inh	XiGFP reactiv	TWEAK Fn14 block	TROY NFkB inh
CCOc1ccc(S(=O)(=O)N(C)c2ccc(OCC(=O)NC3=NCCS3)cc2)cc1	-8	-5	0	9	-19
COc1cccc(CNc2nc3cc(-c4ccsc4)sc3c(=O)n2C)c1OC	-15	-5	0	82*	40
O=C(Nc1ccccc1Cl)N1CCN(c2ccccn2)CC1	9	-5	.	101*	-1
C[C@@H]1CCCCO[C@H](CN(C)Cc2ccc(C(F)(F)F)cc2)[C@@H](C)CN([C@@H](C)CO)C(=O)c2cc(NC(=O)Nc3ccc4c(c3)OCO4)ccc2O1	19	.	0	.	.
O=C(O)c1ccccc1C(=O)Nc1ccc(Oc2ccccc2)cc1	-4	11	0	58*	-9
COC1C(C)=C(C)C(=O)N1Cc1ccccc1 (configuration not stated)	5	-2	0	11	4
O=C(Nc1cccc(NC(=O)c2cccnc2)c1)c1ccccc1	6	.	0	-17	-1
COc1cc(C2Nc3ccccc3C(=O)N2c2ccc3c(c2)OCCO3)ccc1OCC(C)C (configuration not stated)	.	-2	.	67*	24
COc1ccc(N/C=C2\C(=O)CCc3c2oc2cc(Cl)c(O)c(Cl)c32)cc1	11	-7	0	0	55*
COP(=O)(OC)c1ccc(NCc2cc(O)ccc2O)cc1	-24	-11	0	10	5
COc1cc(OC)c(-c2nc3ccccc3s2)cc1OC	-30	-5	0	10	17
C[C@@H]1CN([C@H](C)CO)C(=O)c2cc(NC(=O)Cn3cnnn3)ccc2O[C@H]1CN(C)C(=O)Nc1ccccc1	1	.	1	.	.
CC(=O)Oc1ccc(C(=O)Nc2ccc3c(c2)OCCO3)cc1	28	-19	0	32	28
COCC(=O)N(C)C[C@@H]1Oc2ncc(C#C[C@@H](C)O)cc2C(=O)N([C@@H](C)CO)C[C@@H]1C	4	.	0	.	.
C[C@H]1CN([C@@H](C)CO)C(=O)c2cc(-c3ccc(C#N)cc3)cnc2O[C@@H]1CN(C)CC1CCCCC1	6	.	-1	.	.
CO[C@@H]1CN(C)C(=O)c2cc(NC(=O)C3CCOCC3)ccc2OC[C@@H](C)N(C(=O)C2CCOCC2)C[C@H]1C	-15	.	1	.	.
N=C1SCC(=O)N1c1ncc(Cc2ccc(F)cc2)s1	-3	-4	0	103*	33
COc1ccc2c(c1)[nH]c1c(N3CCSCC3)ncnc12	.	-5	0	48	63*
COc1ccc(CN2CCN(c3ncnc4scc(-c5ccc(F)cc5)c34)CC2)cc1	19	-15	0	-17	-4
COc1ccc(C2C3=C(CC(C)(C)CC3=O)N(C)C3=C2C(=O)CC(C)(C)C3)cc1OC	2	-21	0	5	29
Cc1ccc(S(=O)(=O)Nc2ccc3c(c2)C(=O)c2ccccc2-3)cc1	-1	-12	0	33	53*
C[C@@H]1CN([C@@H](C)CO)C(=O)c2c(c3ccccc3n2C)-c2ccccc2CO[C@@H]1CN(C)S(=O)(=O)c1cn(C)cn1	5	.	0	.	.
Cc1cc(OCC(O)CNC(C)c2ccccc2)ccc1C(C)C (configuration not stated)	66*	-4	0	0	-19
CC1CCC(C(C)C)C(OC(=O)Cn2c(-c3ccccc3)[n+](C)c3ccccc32)C1 (configuration not stated)	59*	-3	0	64*	57*
Cc1ccc(S(=O)(=O)N(C)C[C@H]2Oc3c(cccc3N(C)C)C(=O)N([C@H](C)CO)C[C@@H]2C)cc1	-11	.	0	.	.
Cc1ccccc1CN(C)CCS(=O)(=O)c1cc(Cl)ccc1Cl	-8	-4	0	65*	3
C=C1C(=O)[C@]23C[C@H]1CCC2[C@@]1(C)C(C[C@@H]3O)[C@](C)(C(=O)OC)CC[C@@H]1OC(C)=O (some centres not stated)	92*	-5	0	96*	37
Cc1ccc(S(=O)(=O)N(C)C[C@H]2OCCCC[C@H](C)Oc3ccc(NC(=O)Nc4c(C)noc4C)cc3C(=O)N([C@H](C)CO)C[C@@H]2C)cc1	2	.	0	.	.
O=C(N/N=C/c1ccccc1)c1ccc2c(c1)OCO2	21	-8	0	59*	-31
CC1(C)Cc2c(c(-c3ccco3)nc3sc4c(NCCO)ncnc4c23)CO1	-38	-4	0	-1	7
